Measured values as given in ChEMBL document CHEMBL4725385, “Design and synthesis of β-strand-fixed peptides inhibiting aggregation of amyloid β-protein” (Bioorg Med Chem, 2020).
Active and inactive are the calls of the source. The calls are words filed in the database; no cut-off is given here. Peptide text beside a SMILES is read from it.

Experiments:
[1] = target: Amyloid-beta precursor protein (Homo sapiens) (UniProt P05067); experiment: Inhibition of HFIP-pretreated amyloid beta (1 to 42) (unknown origin) aggregation in PBS buffer at pH 7.4 incubated for 48 hrs by thioflavin-T fluorescence assay
In short: (§1)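 Aβ42 pretreated with HFIP (1 mg/mL, 30 min RT, sonicated 5 min, dried to film), then diluted from 0.1% NH4OH stock to final 10 µM in PBS (50 mM sodium phosphate, 100 mM NaCl) with compound from DMSO stock (final 1% DMSO), pH 7.4. Incubated at 37 °C for 0–48 h. Aliquots were frozen at -80 °C, then mixed with 5.0 µM Th-T in 50 mM Gly-NaOH pH 8.5. Fluorescence read at ex 430/em 510 nm, buffer background subtracted; mean ± SD, n = 4.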

[2] = target: Amyloid-beta precursor protein (Homo sapiens) (UniProt P05067); experiment: Inhibition of HFIP-pretreated amyloid beta (1 to 42) (unknown origin) aggregation in PBS buffer at pH 7.4 assessed as effect on fibril formation at 40 uM after 48 hrs by uranyl acetate staining based transmission electron microscopy
In short: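 HFIP-treated Aβ42 (final 10 µM) was incubated with compound (final 40 µM) in PBS containing 1% DMSO, pH 7.4, at 37 °C for 48 h. Pellets were collected by centrifugation and resuspended in distilled water. They were left on formvar-coated copper grids for 5 min, negatively stained with 2% uranyl acetate and imaged by TEM.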

SH-SY5Y [3] = experiment: Neuroprotective activity against amyloid beta (1 to 42 residues) induced cytotoxicity in human SH-SY5Y cells assessed as cell viability at 10 uM after 48 hrs by MTT assay; assay type: functional, cell-based
In short: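 SH-SY5Y cells (ATCC) were grown in DMEM/F-12 with 10% FBS and penicillin/streptomycin at 37 °C, 5% CO2. Cells were plated at 2.0 × 10^4 per well and pre-incubated for 24 h. HFIP-treated Aβ42 (final 1 µM) and compound (final 10 µM) were added, with 0.5% DMSO and 0.01% NH4OH final. After 48 h, MTT (5 mg/mL stock) was added for 4 h, then DMSO was used for solubilization. Mean ± SD, n = 3.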

[4] = target: Amyloid-beta precursor protein (Homo sapiens) (UniProt P05067); experiment: Inhibition of HFIP-pretreated amyloid beta (1 to 42) (unknown origin) aggregation in PBS buffer at pH 7.4 at 40 uM incubated for 48 hrs by thioflavin-T fluorescence assay; in short: as §1
SH-SY5Y [5] = experiment: Cytotoxicity against human SH-SY5Y cells assessed as reduction in cell viability at 10 uM measured after 48 hrs by MTT assay; assay type: cell-based

Sequence of Amyloid-beta precursor protein (Homo sapiens) (P05067 whole entry): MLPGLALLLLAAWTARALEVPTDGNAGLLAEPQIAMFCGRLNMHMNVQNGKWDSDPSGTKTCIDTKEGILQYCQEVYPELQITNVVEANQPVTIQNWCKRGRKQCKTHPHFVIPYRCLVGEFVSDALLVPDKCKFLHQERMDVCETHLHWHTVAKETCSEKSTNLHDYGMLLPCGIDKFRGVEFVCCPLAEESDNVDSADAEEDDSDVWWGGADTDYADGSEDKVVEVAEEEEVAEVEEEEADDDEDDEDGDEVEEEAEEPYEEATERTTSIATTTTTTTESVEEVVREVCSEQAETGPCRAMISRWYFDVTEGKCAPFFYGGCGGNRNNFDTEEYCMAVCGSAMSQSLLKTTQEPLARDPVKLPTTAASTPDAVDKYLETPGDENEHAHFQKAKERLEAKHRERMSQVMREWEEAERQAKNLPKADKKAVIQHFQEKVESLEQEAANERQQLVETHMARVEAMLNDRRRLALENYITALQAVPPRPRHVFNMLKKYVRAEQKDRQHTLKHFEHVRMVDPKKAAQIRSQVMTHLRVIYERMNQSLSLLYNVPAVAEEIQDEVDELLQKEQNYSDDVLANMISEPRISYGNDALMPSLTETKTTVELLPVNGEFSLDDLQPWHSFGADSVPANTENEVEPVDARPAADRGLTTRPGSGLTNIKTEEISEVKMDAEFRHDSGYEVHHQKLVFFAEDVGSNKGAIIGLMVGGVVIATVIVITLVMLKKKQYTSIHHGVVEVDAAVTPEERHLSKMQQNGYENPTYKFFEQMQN

| inhibition [1] | inhibition [2] | inhibition [4] | SMILES | Activity (SH-SY5Y [3]) | Activity (SH-SY5Y [5]) |
| --- | --- | --- | --- | --- | --- |
| Dose-dependent effect | inactive | – | CC(C)C[C@H](N)C(=O)N[C@H]1Cc2ccc(cc2)OC/C=C/C[C@@H](C(=O)N[C@@H](C)C(=O)O)NC(=O)[C@H](Cc2ccccc2)NC1=O | inactive | – |
| – | inactive | inactive | CC(C)C[C@H](N)C(=O)N[C@H](C(=O)N[C@H]1Cc2ccc(cc2)OC/C=C/C[C@@H](C(=O)O)NC(=O)[C@H](Cc2ccccc2)NC1=O)C(C)C | inactive | – |
| – | inactive | Active | CC(C)C[C@H](N)C(=O)N[C@H]1Cc2ccc(cc2)OC/C=C/C[C@@H](C(=O)N[C@@H](CC(=O)O)C(=O)O)NC(=O)[C@H](Cc2ccccc2)NC1=O | inactive | – |
| – | inactive | Active | O=C(O)C[C@H](NC(=O)[C@@H]1C/C=C/COc2ccc(cc2)C[C@H](NC(=O)[C@@H]2CCCN2)C(=O)N[C@@H](Cc2ccccc2)C(=O)N1)C(=O)O | inactive | – |
| – | – | inactive | COC(=O)[C@@H]1C/C=C/COc2ccc(cc2)C[C@H](NC(=O)OC(C)(C)C)C(=O)N[C@@H](CC(C)C)C(=O)N1 | – | – |
| – | inactive | Active | C[C@H](NC(=O)[C@@H]1C/C=C/COc2ccc(cc2)C[C@H](NC(=O)[C@@H]2CCCN2)C(=O)N[C@@H](Cc2ccccc2)C(=O)N1)C(=O)O | inactive | – |
| Dose-dependent effect | inactive | – | CC(C)C[C@H](N)C(=O)N[C@H]1C/C=C/COc2ccc(cc2)C[C@@H](C(=O)N[C@@H](C)C(=O)O)NC(=O)[C@H](Cc2ccccc2)NC1=O | inactive | Toxic |
| – | inactive | inactive | CC(C)[C@@H]1NC(=O)[C@@H](N)C/C=C/COc2ccc(cc2)C[C@@H](C(=O)N[C@@H](Cc2ccccc2)C(=O)N[C@@H](C)C(=O)O)NC1=O | inactive | – |
| – | – | inactive | CC(C)C[C@H](N)C(=O)N1CCC[C@H]1C(=O)N[C@@H](Cc1ccccc1)C(=O)N[C@@H](Cc1ccccc1)C(=O)O (H-LPFF-OH) | – | – |
